The source made the active and inactive calls. The calls are words filed in the database; no cut-off is given here.
What was measured:
PC-12 [1] = experiment: Cytoprotection activity against H2O2-induced rat PC12-shNrf2-2 cell assessed as cell viability at 12.5 to 100 uM pretreated for 24 hrs followed by H2O2 challenge and measured after 24 hrs by MTT assay; format: functional, cell-based; details: dose 12.5-100 µM, time 48.0 hrs
In short: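 PC12 lines made by lentiviral shRNA against rat Nrf2 (shNrf2-2) or scrambled control (shNT), selected with 0.5 mg/mL G418, knockdown confirmed by Western blot. Pretreated 24 h with 12.5, 25.0, 50.0 or 100 µM compound, then H2O2 for 24 h; viability by MTT; mean ± SD, three independent experiments.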

PC-12 [2] = experiment: Inhibition of H202-induced apoptosis in rat PC-12 cells assessed as early apoptotic cells at 50 uM after 24 hrs by Annexin-V-FITC/PI-staining based flow cytometric analysis (reference value: 15.16%); format: functional; set-up: scale not given: the % may be the effect or the level left
In short: (§1)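 PC12 cells seeded 2 × 10⁵/well for 24 h, pretreated 24 h with 12.5, 25, 50 or 100 µM compound, then given fresh medium containing 650 µM H2O2. Harvested cells washed in binding buffer, stained 5 min with Annexin V-FITC/PI, analysed by flow cytometry.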

PC-12 [3] = experiment: Inhibition of H202-induced apoptosis in rat PC-12 cells assessed as early apoptotic cells at 12.5 uM after 24 hrs by Annexin-V-FITC/PI-staining based flow cytometric analysis (reference value: 15.16%); format: functional; set-up: scale not given: the % may be the effect or the level left; in short: as §1
PC-12 [4] = experiment: Inhibition of H202-induced apoptosis in rat PC-12 cells assessed as viable cells at 50 uM after 24 hrs by Annexin-V-FITC/PI-staining based flow cytometric analysis (reference value: 52.01%); format: functional; details: read-out: Activity; in short: as §1
Mus musculus [5] = experiment: Neuroprotective activity against lesioned C57BL/6 mouse model of Parkinson's disease assessed as increase in expression of HO-1 and NQO1 at 50 to 100 mg/kg , po administered for 2 week before MPTP stimulation by western blotting assays; format: functional, organism-based; details: Brain, dose 50-100 mg/kg, time 2.0 weeks
Mus musculus [6] = experiment: Neuroprotective activity against lesioned C57BL/6 mouse model of Parkinson's disease assessed as increase in number of TH positive cells at 100 mg/kg , po administered for 2 week […] by Immuno histochemistry assays; details: time 2 weeks
PC-12 [7] = experiment: Inhibition of H202-induced apoptosis in rat PC-12 cells assessed as viable cells at 25 uM after 24 hrs by Annexin-V-FITC/PI-staining based flow cytometric analysis (reference value: 52.01%); format: functional; details: read-out: Activity; in short: as §1
PC-12 [8] = experiment: Inhibition of H202-induced apoptosis in rat PC-12 cells assessed as late apoptotic cells at 12.5 uM after 24 hrs by Annexin-V-FITC/PI-staining based flow cytometric analysis (reference value: 32.5%); format: functional; set-up: scale not given: the % may be the effect or the level left; in short: as §1
Mus musculus [9] = experiment: Neuroprotective activity against lesioned C57BL/6 mouse model of Parkinson's disease assessed as increase in number of TH positive cells at 50 to 100 mg/kg , po administered for 2 week before MPTP stimulation by Immuno histochemistry assays; format: functional; details: dose 50-100 mg/kg, time 2 weeks
In short: (§2)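 Male 10-week-old C57BL/6 mice (20–23 g), n = 6/group. Prophylactic: oral compound (50 or 100 mg/kg in saline) 2 weeks, then MPTP-HCl 25 mg/kg i.p. in week 3. Therapeutic: MPTP-HCl 25 mg/kg i.p. 1 week, then oral 100 mg/kg 2 weeks. Saline vehicle. Pole/rotarod training last 3 days; TH immunohistochemistry on SNpc and striatum.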

Mus musculus [10] = experiment: Neuroprotective activity in lesioned C57BL/6 mouse model of Parkinson's disease assessed as assessed as reduction in climbing down time at 100 mg/kg, po administered for 2 week before MPTP stimulation by pole test; format: functional; details: C57BL/6, po, 336 h, time 2 weeks; in short: as §2
[11] = target: T1, Nuclear factor erythroid 2-related factor 2 (Rattus norvegicus) (UniProt O54968); experiment: Induction of Nrf2 nuclear translocation in rat PC-12 cells assessed as Nrf2 accumulation in nucleus at 25 uM by Western blot analysis; format: cell-based; details: filed as activator, time 4-8 hrs, TDE = time-dependent effect
T1 sequence (whole entry): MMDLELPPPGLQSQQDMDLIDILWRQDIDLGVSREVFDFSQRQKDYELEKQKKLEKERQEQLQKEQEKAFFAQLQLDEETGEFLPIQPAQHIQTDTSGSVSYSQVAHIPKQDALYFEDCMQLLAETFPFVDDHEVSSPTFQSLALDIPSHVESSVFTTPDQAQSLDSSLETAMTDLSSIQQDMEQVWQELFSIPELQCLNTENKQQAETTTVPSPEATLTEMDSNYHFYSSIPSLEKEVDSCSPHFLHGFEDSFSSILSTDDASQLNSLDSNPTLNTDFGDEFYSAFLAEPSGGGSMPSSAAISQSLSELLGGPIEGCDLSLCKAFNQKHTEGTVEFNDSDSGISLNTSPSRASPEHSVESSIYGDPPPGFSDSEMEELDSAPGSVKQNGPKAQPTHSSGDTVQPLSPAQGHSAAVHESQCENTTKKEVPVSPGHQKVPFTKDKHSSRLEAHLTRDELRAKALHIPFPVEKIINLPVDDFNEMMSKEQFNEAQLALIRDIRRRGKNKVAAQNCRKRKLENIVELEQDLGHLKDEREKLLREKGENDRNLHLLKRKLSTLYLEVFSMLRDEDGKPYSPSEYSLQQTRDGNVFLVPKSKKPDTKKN
In short: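 PC12 cells incubated with 25 µM compound for 4, 6 and 8 h; nuclear and cytoplasmic fractions prepared with an extraction kit; nuclear, cytosolic and total Nrf2 assessed by SDS-PAGE/PVDF Western blot. Three independent experiments.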

PC-12 [12] = experiment: Inhibition of H2O2-induced reactive oxygen species production in rat PC-12 cells assessed as decrease in ROS accumulation at 12.5 to 50 uM measured after pretreated for 24 hrs followed by H2O2 challenge and measured after 24 hrs by DCFH-DA probe based flow cytometry; format: functional, cell-based; details: dose 12.5-50 µM, time 48.0 hrs
In short: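 PC12 cells seeded 1 × 10⁴/well, pretreated 24 h with 12.5–100 µM compound, then 300 µM H2O2 for 24 h. Rinsed, loaded with DCFH-DA (1:1000 in serum-free medium) 15 min at room temperature in the dark, washed; fluorescence read by microscopy, plate reader ([…]) and flow cytometry; three independent experiments.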

COc1ccccc1/C=C/C=C/C(=O)N1CCCCC1
Activity (PC-12 [1]): inactive
Activity (PC-12 [2]): 12.01%
Activity (PC-12 [3]): 12.26%
viability at 50 µM (PC-12 [4]): 74.8%
Activity (Mus musculus [5]): Active
Activity (Mus musculus [6]): 74%
viability at 25 µM (PC-12 [7]): 69%
Activity (PC-12 [8]): 26.08%
Activity (Mus musculus [9]): 30.7%
inhibition in vivo at 100 mg/kg (Mus musculus [10]): 34.5%
Activity [11]: Tde
inhibition (PC-12 [12]): Active

Source: ChEMBL document CHEMBL4765320, “Identification and optimization of piperine analogues as neuroprotective agents for the treatment of Parkinson's disease via the activation of Nrf2/keap1 pathway” (Eur J Med Chem, 2020)
